According to PubChem BioAssay:
The source made the active and inactive calls.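 The calls were made as follows: active = GFP response above 150% of the DMSO control; inconclusive = fewer than 70 events counted in any yeast strain; inactive = the rest.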

Assay: LAP4-GFP expression modulators in yeast, confirmation, cell-based, cherry picks, flow cytometry, mother/daughter gates (AID 2271);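 also: ratio of sample to DMSO plate mean so 100% equals DMSO level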
Settings: S. cerevisiae LAP4-GFP strain, 3 h, at 10 µM, active compounds read high, 100 means same as DMSO control
In short: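 Material – Alexa Fluor 633-labelled Saccharomyces cerevisiae GFP-fusion strain, single-plex · Incubation – compound exposure 3 h at 30 °C, end-over-end rotation · Measured by – GFP by flow cytometry · Measure – median GFP fluorescence as percent of plate-mean DMSO wells · Control set – positive rapamycin (400 ng/mL), negative DMSO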

Row | Compound | GFP response relative to DMSO
1 | COC(=O)c1ccccc1Sc1ncnc2onc(C)c12 | 111% (inactive)
2 | CC(C)(C)C(=O)C(Cl)C(=O)Nc1ccccc1 (stereo not given) | 300% (active)
3 | O=[N+]([O-])c1ccc(S(=O)(=O)c2cccc(C(F)(F)F)c2)nc1 | 240% (active)
4 | Cc1cccn2c(=O)c(/C=C(\C#N)C(=O)NC3CCS(=O)(=O)C3)c(N3CC(C)OC(C)C3)nc12 (stereo not given) | 92.8% (inactive)
5 | CCc1nnc(NC(=O)c2ccc(S(=O)(=O)N(CCOC)CCOC)cc2)o1 | 91.5% (inactive)
6 | Cc1ccc(N(C(=O)CCCC(=O)Nc2ccccn2)C(C(=O)NC2CCCC2)c2ccc(O)cc2)cc1C (stereo not given) | 98.7% (inactive)
7 | COc1ccc(OC)c(C2C(C(=O)Nc3nc4ccccc4s3)=C(C)NC3=C2C(=O)CCC3)c1 (stereo not given) | 102% (inactive)
8 | O=[N+]([O-])c1ccc(-c2cn3nc(-c4ccccc4)c(-c4ccccc4)nc3n2)cc1 | 115% (inactive)
9 | COc1ccccc1OC(C)C(=O)Nc1ccccc1C(=O)NCC1CCCO1 (stereo not given) | 97.7% (inactive)
10 | COc1ccc(NS(=O)(=O)c2cccc3ccccc23)cc1 | 97.9% (inactive)
11 | O=C(c1ccc2ccccc2c1)N1CCN(c2ccc(O)cc2)CC1 | 101% (inactive)
12 | O=C1c2ccsc2SCCN1Cc1cccc(Cl)c1 | 108% (inactive)
13 | CCCOc1ccc(C(=O)NNC(=S)NC(=O)CC)cc1 | 181% (active)
14 | Cc1cccc(N2C(=O)c3cccc4c(N(C)CCO)ccc(c34)C2=O)c1 | 110% (inactive)
15 | Cc1ccc(-n2ncc(C#N)c2/N=C/N(C)C)cc1 | 101% (inactive)
16 | C=CCOc1ccccc1C(=O)/C=C1/C(=O)Nc2ccccc21 | 142% (inactive)
17 | O=c1cnnc(SCc2ccc([N+](=O)[O-])cc2)[nH]1 | 102% (inactive)
18 | Cc1ccc(S(=O)(=O)N2CCCC2C(=O)Oc2ccccc2)cc1 (stereo not given) | 99.2% (inactive)
19 | COCCNc1c(-c2ccc(O)cc2)nc2ccc(Cl)cn12 | 99.2% (inactive)
20 | O=C(Nc1nc(-c2ccc(F)cc2)cs1)c1cnccn1 | 101% (inactive)

Row | Compound | GFP response relative to DMSO
21 | CS(=O)(=O)N1N=C(c2ccc3nccnc3c2)CC1c1ccccc1 (stereo not given) | 100% (inactive)
22 | O=C(NCCCSc1ccccc1)c1cc(Cl)ccc1O | 108% (inactive)
23 | COc1ccc(N2C(=O)CC(Sc3ncn[nH]3)C2=O)c(OC)c1 (stereo not given) | 172% (active)
24 | CN1CCSc2ccc(C(=O)Nc3cccc(F)c3)cc21 | 120% (inactive)
25 | CCN(CC)CCCN(C(=O)c1ccc(Br)cc1)c1nc(-c2ccc(OC)cc2)cs1 | 95.3% (inactive)
26 | O=C(Nc1nccs1)C1CCCN1S(=O)(=O)c1ccc(F)cc1 (stereo not given) | 96.2% (inactive)
27 | O=C(c1ccccc1)c1ccccc1N1C(=O)C=CC1=O | 266% (active)
28 | COc1ccc(N2CCN(C(=O)C3CCCN(S(=O)(=O)c4ccc(C)cc4)C3)CC2)cc1 (stereo not given) | 103% (inactive)
29 | Cc1cc(NCCCN2CCOCC2)n2nc(C)c(-c3ccc(F)cc3)c2n1 | 104% (inactive)
30 | CCC(C)(C)n1nnnc1C(c1ccc(O)c(OC)c1)N1CCc2ccccc2C1 (stereo not given) | 117% (inactive)
31 | COc1ccc(-c2csc(Nc3ncccc3C)n2)cc1 | 107% (inactive)
32 | O=S(=O)(Nc1ccc(Br)cc1)c1cccc2nonc12 | 96.5% (inactive)
33 | O=C(CSc1nnc(C2COc3ccccc3O2)o1)N1CCCC1 (stereo not given) | 94.9% (inactive)
34 | CCc1noc(C)c1C(=O)Nc1nc2ccc(OC)cc2s1 | 108% (inactive)
35 | CCc1ccc(C(=O)/C=C/c2ccc([N+](=O)[O-])o2)cc1 | 146% (inactive)
36 | CSc1ccc(-c2cc(=O)c3ccccc3o2)cc1 | 117% (inactive)
37 | COc1ccccc1C(=O)N1CCN(c2cccc(C(F)(F)F)c2)CC1 | 95.3% (inactive)
38 | COc1cc(/C=C2\N=C(c3ccccc3)OC2=O)ccc1OCc1c(C)no[n+]1[O-] | 96.5% (inactive)
39 | CC(C)C(=O)Nc1ccc(NC(=O)c2cc3ccccc3o2)cc1 | 102% (inactive)
40 | CCOC(=O)Cc1csc(NC(=O)CSc2nnc(-c3ccc(C)cc3)o2)n1 | 103% (inactive)
